Measured values taken from ChEMBL document CHEMBL2417499, “Structure-activity relationship studies of Niemann-Pick type C1-like 1 (NPC1L1) ligands identified by screening assay monitoring pharmacological chaperone effect” (Bioorg Med Chem, 2013).
Blank lines part the entries; values can stand above or below the molecule they belong to. Activity calls are given as the source filed them. The rule behind the calls is not given here.

What was measured:
[1] = system: HEK293; experiment: Competitive binding affinity to human GFP-tagged NPC1L1 L1072T/L1168I mutant expressed in HEK293 cells assessed as localization to endoplasmic reticulum and plasma membrane at 0.01 to 10 uM after 24 hrs by fluorescence microscopic analysis in presence of N,N-(Dimethyl)-delta(5)-cholenamid-3beta-yl N,N-bis(2-hydroxyethyl)carbamate; assay type: cell-based
[2] = system: HEK293; experiment: Binding affinity to human GFP-tagged NPC1L1 L1072T/L1168I mutant expressed in HEK293 cells assessed as localization to endoplasmic reticulum and plasma membrane at 10 uM after 24 hrs by fluorescence microscopic analysis; assay type: cell-based
In short: (§1)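 HEK293 cells stably expressing NPC1L1-GFP mutant from a CMV promoter, kept under G418 (0.4 mg/mL). Seeded at 6,000 cells/well on poly-lysine-coated glass in DMEM with 1% FBS. Dosed next day in 0.1% DMSO final for 24 h, then fixed in 3.7% formaldehyde and imaged at ×100. Each cell in 25 images scored ER 0 to PM 1; mean reported as % plasma membrane localization.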

[3] = system: HEK293; experiment: Binding affinity to human GFP-tagged NPC1L1 L1072T/L1168I mutant expressed in HEK293 cells assessed as localization to endoplasmic reticulum and plasma membrane at 3 uM after 24 hrs by fluorescence microscopic analysis; assay type: cell-based; in short: as §1
[4] = target: T1, NPC intracellular cholesterol transporter 1 (Homo sapiens) (UniProt O15118); experiment: (§2) Binding affinity to NPC1 (unknown origin)
T1 sequence (whole entry): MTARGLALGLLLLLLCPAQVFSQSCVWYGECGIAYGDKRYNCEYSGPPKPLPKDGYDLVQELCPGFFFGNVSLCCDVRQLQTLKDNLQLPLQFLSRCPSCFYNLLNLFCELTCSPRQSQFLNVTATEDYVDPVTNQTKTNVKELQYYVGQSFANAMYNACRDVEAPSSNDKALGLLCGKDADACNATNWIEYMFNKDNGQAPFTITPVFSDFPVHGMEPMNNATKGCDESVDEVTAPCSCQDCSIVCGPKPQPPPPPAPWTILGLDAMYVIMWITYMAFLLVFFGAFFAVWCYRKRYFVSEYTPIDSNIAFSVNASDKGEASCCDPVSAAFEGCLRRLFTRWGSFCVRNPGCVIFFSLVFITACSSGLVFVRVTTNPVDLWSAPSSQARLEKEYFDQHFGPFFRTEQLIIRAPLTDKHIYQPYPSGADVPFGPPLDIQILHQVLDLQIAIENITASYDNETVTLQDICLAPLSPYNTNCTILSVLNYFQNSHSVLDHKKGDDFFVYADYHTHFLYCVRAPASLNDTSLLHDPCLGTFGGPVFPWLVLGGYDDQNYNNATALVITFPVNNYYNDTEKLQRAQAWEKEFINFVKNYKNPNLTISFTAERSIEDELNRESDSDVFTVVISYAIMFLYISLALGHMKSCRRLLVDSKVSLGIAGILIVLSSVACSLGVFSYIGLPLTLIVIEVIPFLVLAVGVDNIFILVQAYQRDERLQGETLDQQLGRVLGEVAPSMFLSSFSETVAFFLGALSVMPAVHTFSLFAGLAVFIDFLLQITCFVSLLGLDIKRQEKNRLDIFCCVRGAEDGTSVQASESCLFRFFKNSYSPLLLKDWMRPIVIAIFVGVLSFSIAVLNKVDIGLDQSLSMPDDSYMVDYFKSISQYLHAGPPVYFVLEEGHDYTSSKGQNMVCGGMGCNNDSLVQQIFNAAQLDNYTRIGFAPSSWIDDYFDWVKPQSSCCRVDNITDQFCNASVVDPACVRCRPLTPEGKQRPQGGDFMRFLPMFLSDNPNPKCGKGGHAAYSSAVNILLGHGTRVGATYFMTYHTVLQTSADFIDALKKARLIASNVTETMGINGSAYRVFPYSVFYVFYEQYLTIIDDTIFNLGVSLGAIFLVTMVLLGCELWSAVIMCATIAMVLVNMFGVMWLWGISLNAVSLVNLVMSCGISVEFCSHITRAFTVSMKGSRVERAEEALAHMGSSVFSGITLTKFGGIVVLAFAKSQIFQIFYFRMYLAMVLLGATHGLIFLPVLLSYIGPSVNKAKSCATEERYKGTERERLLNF

[5] = system: HEK293; experiment: Binding affinity to human GFP-tagged NPC1L1 L1072T/L1168I mutant expressed in HEK293 cells assessed as protein stabilization after 24 hrs by fluorescence assay; assay type: cell-based
In short: (§3)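 Stable HEK293 lines were grown to 70% confluency in phenol red-free medium in 12-well plates and exposed to vehicle or compound for 24 h. Supernatant GFP fluorescence was read and normalized to BCA total protein, n = 3.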

[6] = system: HEK293; experiment: Binding affinity to human GFP-tagged NTD-deleted NPC1L1 L1072T/L1168I mutant expressed in HEK293 cells assessed as protein stabilization after 24 hrs by fluorescence assay; assay type: cell-based; in short: as §3
[7] = species on record: Homo sapiens; experiment: Selectivity ratio of EC50 for NPC1 (unknown origin) to EC50 for human GFP-tagged NPC1L1 L1072T/L1168I mutant
[8] = target: T2, NPC intracellular cholesterol transporter 1 (Homo sapiens, UniProt O15118); experiment: as §2
T2 sequence (O15118 whole entry): T1 sequence (whole entry)

[9] = Binding affinity to human GFP-tagged NTD-deleted NPC1L1 L1072T/L1168I mutant expressed in HEK293 cells assessed as localization to plasma membrane after 24 hrs by fluorescence microscopic analysis; assay type: cell-based
In short: (§4)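 HEK293 cells stably expressing the GFP-tagged construct (G418 0.4 mg/mL) were seeded at 6,000 cells/well in DMEM with 1% FBS on poly-lysine-coated glass. On day 2 they were treated for 24 h, final DMSO 0.1%. Cells were fixed in 3.7% formaldehyde and imaged at ×100. Across 25 images, cells were scored ER 0 to PM 1 and averaged as % plasma membrane localization. EC50 was taken from this score.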

[10] = Binding affinity to human GFP-tagged NPC1L1 L1072T/L1168I mutant expressed in HEK293 cells assessed as localization to endoplasmic reticulum and plasma membrane after 24 hrs by fluorescence microscopic analysis; assay type: cell-based; conditions: read-out: EC50; in short: as §4
[11] = system: HEK293; experiment: Binding affinity to human GFP-tagged NTD-deleted NPC1L1 L1072T/L1168I mutant expressed in HEK293 cells assessed as localization to plasma membrane at 10 uM after 24 hrs by fluorescence microscopic analysis; assay type: cell-based
In short: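 HEK293 cells stably expressing the GFP-tagged NTD-deleted mutant were treated for 24 h with 0.1% final DMSO, then fixed in 3.7% formaldehyde. Cells were imaged at ×100 and scored from ER (0) to PM (1) over 25 images, reported as % plasma membrane localization.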

Compound: O=C1[C@H](CC[C@H](O)c2ccc(F)cc2)[C@@H](c2ccc(O)cc2)N1c1ccc(F)cc1
Activity [1]: inactive | Activity [2]: inactive

Compound: CC(C)CCC[C@@H](C)[C@H]1CC[C@H]2[C@@H]3C[C@@H](O)[C@@]4(O)C[C@@H](O)CC[C@]4(C)[C@H]3CC[C@]12C
Activity [3]: inactive | Activity [4]: Active

Ratio EC50 [7]: 2.5 | EC50 [8]: 1600 nM | EC50 [9]: 1700 nM | EC50 [10]: 650 nM
Compound: C[C@H](CCC(=O)N(C)C)[C@H]1CC[C@H]2[C@@H]3CC=C4C[C@@H](OC(=O)N(CCO)CCO)CC[C@]4(C)[C@H]3CC[C@]12C
Activity [5]: Dose-dependent effect | Activity [6]: Active

Compound: CCCCN(CCCC)C(=O)O[C@H]1CC[C@@]2(C)C(=CC[C@H]3[C@@H]4CC[C@H]([C@H](C)CCC(=O)N(C)C)[C@@]4(C)CC[C@@H]32)C1
Activity [2]: inactive | Activity [11]: inactive
